Tests used:
Mus musculus [1] = assay: Anticonvulsant activity in NMRI mouse assessed as pentylenetetrazole-induced clonic seizure threshold at 5 mg/kg, ip administered 60 mins before pentylenetetrazole challenge; type: functional; conditions: route intraperitoneal
Procedure, shortened: (§1)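 Male NMRI mice (24-30 g), at least eight per group, each used once. Compounds dispersed in 0.5% CMC and given i.p. in 10 ml/kg, 60 min before PTZ. PTZ (0.5% in saline) infused i.v. into the tail vein at 0.5 ml/min in unrestrained animals until forelimb clonus then full body clonus. Threshold = minimal PTZ dose (mg/kg) for clonic seizure, expressed as % and compared with CMC group; mean ± SEM.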

Mus musculus [2] = assay: Anticonvulsant activity in NMRI mouse assessed as pentylenetetrazole-induced clonic seizure threshold at 20 mg/kg, ip administered 60 mins before pentylenetetrazole challenge; type: functional; conditions: route intraperitoneal; procedure, shortened: as §1
Mus musculus [3] = assay: Anticonvulsant activity in NMRI mouse assessed as pentylenetetrazole-induced clonic seizure threshold at 10 mg/kg, ip administered 60 mins before pentylenetetrazole challenge; type: functional; conditions: route intraperitoneal; procedure, shortened: as §1
[4] = Displacement of [3H]flumazenil from GABAA/BZD receptor in Sprague-Dawley rat cortical membrane after 35 mins by competition binding assay
Procedure, shortened: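 Cortex from male Sprague-Dawley rats (300-350 g), homogenized in Tris-HCl, washed, and preincubated 30 min at 37°C; membranes stored at -20°C and used within 1-15 days. 100 µg membrane protein incubated with 8.6×10^-5 nmole [3H]-flumazenil plus increasing test ligand in 50 mM Tris-HCl pH 7.4 (0.5 mL), 30°C, 35 min. Stopped by centrifugation. Excess diazepam defined nonspecific binding. Triplicates; IC50 = 50% inhibition of specific binding.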

Structure (SMILES)	Activity (Mus musculus [1])	Activity (Mus musculus [2])	Activity (Mus musculus [3])	IC50 [4]	Kd [4]
CCSc1nnc(Cc2ccccc2Oc2ccccc2)[nH]1	132.47%	168.55%	141.9%	–	–
CCOc1nnc(Cc2ccc(Cl)cc2Oc2ccccc2F)[nH]1	110.82%	138.25%	115.67%	2.07 nM	1.26 nM
Nc1nnc(Cc2ccc(Cl)cc2Oc2ccccc2F)o1	111.61%	154.23%	128.95%	1.89 nM	1.16 nM
Nc1nnc(Cc2ccccc2Oc2ccccc2)o1	131.63%	174.36%	142.52%	1.9 nM	1.17 nM
CCOc1nnc(Cc2ccc(Cl)cc2Oc2ccccc2Cl)[nH]1	120.06%	134.63%	122.29%	2.13 nM	1.3 nM
CCCSc1nnc(Cc2ccc(Cl)cc2Oc2ccccc2Cl)[nH]1	117.68%	134.09%	125.29%	1.35 nM	0.82 nM
CCOc1nnc(Cc2ccccc2Oc2ccccc2)[nH]1	122.56%	143.52%	125.79%	3.49 nM	2.14 nM
CN1C(=O)CN=C(c2ccccc2)c2cc(Cl)ccc21 [DIAZEPAM]	–	–	–	2.86 nM	1.75 nM
CSc1nnc(Cc2ccc(Cl)cc2Oc2ccccc2Cl)[nH]1	125.02%	169.89%	131.61%	2.52 nM	1.54 nM
CCSc1nnc(Cc2ccc(Cl)cc2Oc2ccccc2Cl)[nH]1	133.58%	173.98%	139.99%	1.63 nM	1 nM
CCCSc1nnc(Cc2ccc(Cl)cc2Oc2ccccc2F)[nH]1	119.45%	133.41%	127.32%	1.97 nM	1.21 nM
Fc1ccccc1Oc1cc(Cl)ccc1Cc1nnc(SCc2ccccc2)[nH]1	165.66%	178.53%	168.6%	0.892 nM	0.544 nM
CSc1nnc(Cc2ccccc2Oc2ccccc2)[nH]1	120.26%	147.06%	132.83%	1.38 nM	0.84 nM
CSc1nnc(Cc2ccc(Cl)cc2Oc2ccccc2F)[nH]1	110.43%	135.53%	121.41%	3.78 nM	2.32 nM
CCCSc1nnc(Cc2ccccc2Oc2ccccc2)[nH]1	127.77%	157.5%	139.38%	1.24 nM	0.75 nM
Fc1ccccc1Oc1cc(Cl)ccc1Cc1n[nH]c(=S)[nH]1	–	–	–	1.36 nM	0.836 nM
Nc1nnc(Cc2ccc(Cl)cc2Oc2ccccc2Cl)o1	125.22%	170.25%	132.44%	1.75 nM	1.1 nM
S=c1[nH]nc(Cc2ccc(Cl)cc2Oc2ccccc2Cl)[nH]1	124.08%	158.77%	138.87%	1.78 nM	1.09 nM
S=c1[nH]nc(Cc2ccccc2Oc2ccccc2)[nH]1	126.2%	160.47%	141.88%	3.1 nM	1.9 nM
Clc1ccc(Cc2nnc(SCc3ccccc3)[nH]2)c(Oc2ccccc2Cl)c1	112.52%	128.77%	122.18%	2.23 nM	1.36 nM
c1ccc(CSc2nnc(Cc3ccccc3Oc3ccccc3)[nH]2)cc1	129.27%	143.4%	139.21%	2.07 nM	1.27 nM
CCSc1nnc(Cc2ccc(Cl)cc2Oc2ccccc2F)[nH]1	125.52%	141.4%	144.44%	1.32 nM	0.8 nM
